High-throughput results deposited in PubChem BioAssay by several laboratories.
Cl transport mod: modulates chloride dependent transport by human KCC2; hit rate 2.2% among 190,000; B-score of Tl+ flux slope (higher = more flux/activation; lower = inhibition) at 10 µM; KCC2 cells, thallium flux FluoZin-2 fluorescence; AID 1456;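 active = thallium flux slope and its plate-corrected score both differing from the plate sample mean at a set confidence after two filtering rounds, in either direction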;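 also: slope of fluorescence scaled to starting intensity during 10 to 20 s after thallium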
WT yeast gro inh: growth inhibition of WT yeast, mitochondrial fusion screen | hit rate 2.1% among 190,000 | inhibition, % at 10 µM | mitochondrial fusion phenotypic screen, WT strain; in the data active = inhibition above about 58%; tested in S. cerevisiae
L major viab: inhibitors of Leishmania major promastigote growth; Leishmania major promastigotes, resazurin fluorescence viability; inhibition, % at 10 µM; hit rate 9% among 200,000; in the data active = inhibition above about 50%;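 also: promastigotes grown with compound for 44 hours at 28 °C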
ROMK mod: human ROMK K+ channel modulation, primary screen. Tet-inducible ROMK, thallium flux fluorescence; actives lie on both sides. B-score at 10 µM. hit rate 2% among 130,000. AID 1918;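 active = signal ratio slope over the read window, or its plate-corrected B-score, at least 3 SD from the plate mean, either direction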;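 also: B-score of the F/F0 ratio slope over 7 to 12 s after thallium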
Target sequence (P48048 whole entry, looked up): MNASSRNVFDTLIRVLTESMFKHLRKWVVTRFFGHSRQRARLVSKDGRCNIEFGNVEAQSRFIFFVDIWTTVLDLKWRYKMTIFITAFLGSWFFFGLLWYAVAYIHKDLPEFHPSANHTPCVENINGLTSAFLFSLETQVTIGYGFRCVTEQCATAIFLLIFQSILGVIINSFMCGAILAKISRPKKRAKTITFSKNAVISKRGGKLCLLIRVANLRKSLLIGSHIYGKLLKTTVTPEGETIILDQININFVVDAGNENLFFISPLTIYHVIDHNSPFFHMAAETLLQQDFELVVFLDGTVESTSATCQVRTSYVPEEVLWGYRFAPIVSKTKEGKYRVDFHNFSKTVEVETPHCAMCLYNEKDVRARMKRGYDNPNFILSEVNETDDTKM
Diaphorase inh: counter-screen for diaphorase-based assays: diaphorase inhibitors and chemical oxidizers; diaphorase resazurin-to-resorufin fluorescence, NADH, 16 min; bacterial (C. kluyveri) enzyme, not human; inhibition, % at 20 µM; hit rate 0.69% among 190,000;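 active = primary screen inhibition at 20 µM above a set limit, cut at about 50% in these data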
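Assay system – diaphorase enzyme from Clostridium kluyveri · Amount – diaphorase 0.14 U/mL (working solution) · Times – reaction incubation of 16 min at room temperature · Controls – No-NADH positive control and DMSO neutral control · Signal – resorufin fluorescence 544/590 nm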
Diaph act CS: activates diaphorase or chemically reduces, flagging diaphorase assay artifacts. Diaphorase/resazurin coupled assay, resorufin fluorescence, 16 min; active compounds read high; 1 = vehicle wells, 0 = NADH-free wells. activation factor at 20 µM. hit rate 0.005% among 190,000. AID 1229;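 active = diaphorase activity raised at least twofold by the compound at 20 µM; inactive = activation factor below 2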
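test system = bacterial diaphorase enzyme (C. kluyveri) | quantity = enzyme 0.07 U/mL final | reagent = NADH substrate 0.114 mM plus resazurin dye 0.1 mM, final | incubation = 16 min enzyme reaction, ambient temperature | buffer or medium = HEPES pH 7.4 buffer with MgCl2 and Tween 20 | signal = fluorescence of resorufin, 544 nm excitation, 590 nm emission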
ROMK hit retest: retested hit modulating human ROMK potassium channel; ROMK thallium flux, fluorescence ratio; active compounds read low; normalized thallium flux (F/F0 slope) at 10 µM; hit rate 54% among 3,000; shares compounds with ROMK mod;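 active = Flux at 10 µM at least 3 SD below or above vehicle control mean in one or both replicates; inconclusive = no clear call, values can overlap the other calls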
Large screens that a line does not name were inactive (follow-up assays come after a bar, where shown). An excerpt weighted towards active compounds, which were near 12% of everything screened.

Cc1ccc(SCCC(=O)OCC(=O)Nc2ccc(S(N)(=O)=O)cc2)cc1	none (no result: WT yeast gro inh, L major viab, ROMK mod, Diaphorase inh, Diaph act CS)
CCCNC(=O)Nc1nccs1	ROMK mod 1.7 | ROMK hit retest inconclusive
Cc1cccc(OCCn2c(CCCO)nc3ccccc32)c1	ROMK mod -2.8 | ROMK hit retest 0.059
Cc1ccc(NC(=O)/C(C#N)=C(\N)C(Cl)(Cl)Cl)nc1	L major viab 100, ROMK mod -5.5 | ROMK hit retest 0.035
Oc1c(Cl)cc(Cl)cc1/C=N/c1nccs1	ROMK mod 3.1 | ROMK hit retest 0.1
CCCCC[C@H](O)/C=C/C1=C(CCCCCCC(=O)O)C(=O)CC1	none (no result: ROMK mod) | ROMK hit retest inactive
CC(C)n1cnc2c(N(C)c3ccccc3)nc(N(CCN(C)C)Cc3ccccc3)nc21	none (no result: WT yeast gro inh, L major viab, ROMK mod, Diaphorase inh, Diaph act CS) | ROMK hit retest 0.0524
O=C(Oc1ccc(=O)n(-c2ccccc2)n1)c1ccc(F)cc1	ROMK mod -3.83 (no result: Cl transport mod) | ROMK hit retest 0.0534
CCCC1=NN2C(=N)/C(=C\c3ccc(SCc4ccco4)o3)C(=O)N=C2S1	ROMK mod -3.02, Diaphorase inh 51.4 (no result: Cl transport mod) | ROMK hit retest 0.0533
COc1ccc(CN2CCC(N(CCc3ccccc3)Cc3ccccc3)CC2)c(OC)c1	L major viab 94, ROMK mod -3.3 | ROMK hit retest 0.051
COc1cc2c(cc1OC)C(C(=O)NCCN(C)C)C(c1cccs1)N(C)C2=O (stereo not given)	none
CC1=CC2=NC(=O)/C(=C/c3cccs3)C(=N)N2O1	none (no result: WT yeast gro inh, L major viab, ROMK mod, Diaphorase inh, Diaph act CS)
c1coc(CNc2ncnc3sc4c(c23)CCCCC4)c1	none (no result: ROMK mod) | ROMK hit retest 0.062
O=C(Nc1ccncc1)c1ccc(-c2ccccc2)cc1	none
COC(=O)N/N=C/c1cn(Cc2ccc(F)cc2)c2ccccc12	none (no result: WT yeast gro inh, L major viab, ROMK mod, Diaphorase inh, Diaph act CS)
C=CCN(CC=C)S(=O)(=O)c1ccc(NC(=S)NC(=O)/C=C/c2ccc(C)cc2)cc1	ROMK mod 1.7 | ROMK hit retest inactive
Fc1ccc(CCNC(=S)Nc2ccc(F)cc2)cc1	none (no result: ROMK mod)
O=S(=O)(c1ccc(Cl)c(NC(=S)Nc2cccc(O)c2)c1)N1CCOCC1	none
COC(=O)C1=C(C)N(c2ccc(OC)cc2)C(C)=C(C(=O)OC)C1c1ccccc1	none (no result: WT yeast gro inh, L major viab, Diaphorase inh, Diaph act CS)
Cn1cnc([N+](=O)[O-])c1S(=O)(=O)c1ccc(Cl)cc1	ROMK mod -4.81 | ROMK hit retest 0.0593
Cn1cccc1/C=N/n1c(-c2ccc(Cl)cc2)n[nH]c1=S	none (no result: Cl transport mod, ROMK mod)
Cc1cccc(Cc2c(C)nc3c(C(=O)N4CCN(Cc5ccc6c(c5)OCO6)CC4)cnn3c2C)c1	none (no result: ROMK mod) | ROMK hit retest 0.046
Cc1ccc(NC(=O)Cn2nc(C)c(S(=O)(=O)N(C)C)c2C)cc1	none
CCCc1cc(C(=O)Nc2cccc(C(C)=O)c2)no1	none (no result: ROMK mod)
CC1=C(C(=O)OCC2CCCO2)C(c2coc3ccc(Cl)cc3c2=O)C2=C(CCCC2=O)N1 (stereo not given)	ROMK mod -2.7 | ROMK hit retest inactive
O=C(c1ccco1)N1c2ccccc2Sc2ccccc21	none (no result: ROMK mod)
Nc1ccccc1Nc1ccncc1[N+](=O)[O-]	none (no result: ROMK mod)
COc1ccc(OC)c(/C=C2\SC(=S)N(C(C(=O)O)c3ccccc3)C2=O)c1 (stereo not given)	none (no result: Cl transport mod, WT yeast gro inh, L major viab, ROMK mod, Diaphorase inh, Diaph act CS) | ROMK hit retest 0.052
COC(=O)c1c(-c2ccc(C(C)(C)C)cc2)csc1NC(=O)C1C2CCC(O2)C1C(=O)O (stereo not given)	none
N#C/C(=C/c1ccccc1[N+](=O)[O-])C(=O)NCc1ccco1	ROMK mod -2.4 | ROMK hit retest 0.045
CCC(/C=N/NC(=O)C(N)=O)CC	none
CCCCc1nnc(NC(=O)C(C)Sc2nc(N)cc(=O)[nH]2)s1 (stereo not given)	none (no result: Cl transport mod)
Nc1nc(-c2ccccc2)c(-c2ccccc2)s1	none
COc1ccccc1/C=C/C=C1N=C(/C=C/c2ccc(Cl)cc2)OC/1=O	ROMK mod -2.6 | ROMK hit retest 0.063
O=C(COc1ccc(Br)cc1CNC1CCCCC1)NCCc1ccccc1	L major viab 93, ROMK mod -5.2 | ROMK hit retest 0.048
O=C(Cn1c2[n+](c3ccc(C(F)(F)F)cc31)CCCCC2)c1ccc2c(c1)OCCO2	none
Cc1ccc(NC(=O)N(Cc2ccco2)Cc2cc3cc(C)cc(C)c3nc2Cl)cc1	none (no result: Cl transport mod, ROMK mod)
Cc1ccc(N=c2ssnc2Cl)cc1	none (no result: ROMK mod)
O=C(CCc1c[nH]c2ccccc12)NC1CC1	none (no result: Cl transport mod, WT yeast gro inh)
Cc1ccc2c(N)c(C#N)sc2n1	WT yeast gro inh 87, ROMK mod 3.4 | ROMK hit retest inactive
COC(=O)/C=C1\SC(=NC(=O)c2ccc(C)cc2)NC1=O	ROMK mod -4.1 | ROMK hit retest 0.045
CCOc1ccccc1C(=O)NCC(=O)OCC(=O)NCCc1ccc(S(N)(=O)=O)cc1	ROMK mod -2.8 | ROMK hit retest inactive
CCOc1cc(N2CCOCC2)c(OCC)cc1NC(=O)c1cc(-c2ccco2)nc2ccccc12	none (no result: ROMK mod) | ROMK hit retest 0.066
O=Cc1cn(CC(=O)N2CCCCC2)c2ccccc12	none
COc1ccc(C(=O)/C(C#N)=N/Nc2ccccc2[N+](=O)[O-])cc1	ROMK mod 3.82 | ROMK hit retest inactive
Cc1[nH]nc(SCC(=O)N2CCC(C)CC2)c1[N+](=O)[O-]	none (no result: Cl transport mod)
CN(C)C(=O)c1nc2ccc(Cl)cn2c1CNCc1ccccc1OC(F)(F)F	none (no result: Cl transport mod)
CC(=O)Nc1sc(N/N=C/c2ccccc2)nc1-c1ccc(C)cc1	none (no result: WT yeast gro inh, L major viab, ROMK mod, Diaphorase inh, Diaph act CS) | ROMK hit retest inactive
Cc1ccc(S(=O)(=O)N2CCCCC2)cc1NC(=O)COC(=O)c1ccc2c(c1)OCO2	none
Cc1ccc2oc(=O)n(CCOc3ccccc3)c2c1	ROMK mod -3.5 | ROMK hit retest 0.057
Cc1ccc2[nH]c3c(NCc4ccco4)ncnc3c2c1	ROMK mod -3.4 | ROMK hit retest 0.065
CCC(=O)N1CCN(c2cc(C)ccc2C)CC1	none (no result: Cl transport mod)
COc1cc(CN2CCN(Cc3ccc([N+](=O)[O-])cc3)CC2)c([N+](=O)[O-])cc1OC	L major viab 67.7, ROMK mod -4.26 | ROMK hit retest 0.0444
CC1CCN(c2cc(C#N)c(C#N)cc2[N+](=O)[O-])CC1	none
Clc1ccc(-c2c[n+](Cc3ccc(Br)cc3)c3n2CCCCC3)cc1	ROMK mod -4.2 (no result: WT yeast gro inh, L major viab, Diaphorase inh, Diaph act CS) | ROMK hit retest inactive
